Measured values reported in ChEMBL document CHEMBL1629526, “4-[1-(Substituted aryl/alkyl carbonyl)-benzoimidazol-2-yl]-benzenesulfonic acids: synthesis, antimicrobial activity, QSAR studies, and antiviral evaluation” (Eur J Med Chem, 2010).
Converted amounts (≈) assume the structure as drawn.

Columns and labels:
Staphylococcus aureus = assay: Antimicrobial activity against Staphylococcus aureus after 24 hrs by tube dilution method; type: functional
Bacillus subtilis = assay: Antimicrobial activity against Bacillus subtilis after 24 hrs by tube dilution method; type: functional
In short: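 Serial dilutions in double-strength nutrient broth (I.P.) with ciprofloxacin as reference, tube dilution, incubated 37 °C for 24 h. MIC is the lowest concentration that inhibited growth.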

Escherichia coli = assay: Antimicrobial activity against Escherichia coli after 24 hrs by tube dilution method; type: functional
Candida albicans = assay: Antimicrobial activity against Candida albicans after 48 hrs by tube dilution method; type: functional
Aspergillus niger = assay: Antimicrobial activity against Aspergillus niger after 7 days by tube dilution method; type: functional; details: 168 h
[1] = Cytotoxicity against cat CRFK cells assessed as cell viability by MTS assay; type: cell-based, Felis catus; details: crfk
In short: (§1)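 Uninfected cultures were run in parallel with the antiviral assays. Viability was read by colorimetric formazan MTS assay.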

Felid alphaherpesvirus 1 = assay: Antiviral activity against Feline herpesvirus 1 infected in cat CRFK cells assessed as inhibition of virus induced cytopathicity after 2 to 4 days by MTS assay; type: functional, organism-based; details: Felid alphaherpesvirus 1, CRFK
Feline coronavirus = assay: Antiviral activity against Feline coronavirus infected in cat CRFK cells assessed as inhibition of virus induced cytopathicity after 2 to 4 days by MTS assay; type: functional, organism-based; details: Alphacoronavirus 1, CRFK
[2] = Cytotoxicity against human HEL cells assessed as altered cell morphology; type: cell-based
In short: (§2)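 Uninfected cell cultures run alongside the antiviral assays, exposed to serial compound dilutions and incubated at 37 °C for 2–4 days. Toxicity was scored microscopically and reported as the minimum cytotoxic concentration (MCC), the lowest concentration causing a detectable change in normal cell morphology.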

Human alphaherpesvirus 1 [3] = assay: Antiviral activity against Herpes simplex virus 1 KOS infected in HEL cells assessed as inhibition of virus induced cytopathicity after 2 to 4 days by MTS assay; type: functional, organism-based; details: Human alphaherpesvirus 1, KOS
Human alphaherpesvirus 2 = assay: Antiviral activity against Herpes simplex virus 2 G infected in HEL cells assessed as inhibition of virus induced cytopathicity after 2 to 4 days by MTS assay; type: functional, organism-based; details: Human alphaherpesvirus 2, strain G
Vaccinia virus = assay: Antiviral activity against Vaccinia virus infected in HEL cells assessed as inhibition of virus induced cytopathicity after 2 to 4 days by MTS assay; type: functional, organism-based; details: Orthopoxvirus vaccinia
[4] = test system: Vesicular stomatitis virus; assay: Antiviral activity against Vesicular stomatitis virus infected in HEL cells assessed as inhibition of virus induced cytopathicity after 2 to 4 days by MTS assay; type: functional, organism-based
Human alphaherpesvirus 1 [5] = assay: Antiviral activity against thymidine kinase deficient acyclovir-resistant Herpes simplex virus 1 KOS infected in HEL cells assessed as inhibition of virus induced cytopathicity after 2 to 4 days by MTS assay; type: functional, organism-based; details: Human alphaherpesvirus 1, KOS
HeLa = assay: (§3) Cytotoxicity against human HeLa cells assessed as cell viability by MTS assay; type: cell-based; details: hela; in short: as §1
[6] = Cytotoxicity against human HeLa cells assessed as altered cell morphology; type: cell-based; in short: as §2
[7] = test system: Vesicular stomatitis virus; assay: Antiviral activity against Vesicular stomatitis virus infected in human HeLa cells assessed as inhibition of virus induced cytopathicity by visual scoring of CPE; type: functional, organism-based
[8] = test system: Vesicular stomatitis virus; assay: Antiviral activity against Vesicular stomatitis virus infected in human HeLa cells assessed as inhibition of virus induced cytopathicity after 2 to 4 days by MTS assay; type: functional, organism-based
Coxsackievirus B4 [9] = assay: Antiviral activity against coxsackievirus B4 infected in human HeLa cells assessed as inhibition of virus induced cytopathicity by visual scoring of CPE; type: functional, organism-based; details: Enterovirus B
Coxsackievirus B4 [10] = assay: Antiviral activity against coxsackievirus B4 infected in human HeLa cells assessed as inhibition of virus induced cytopathicity after 2 to 4 days by MTS assay; type: functional, organism-based; details: Enterovirus B
[11] = test system: Respiratory syncytial virus; assay: Antiviral activity against Respiratory syncytial virus infected in human HeLa cells assessed as inhibition of virus induced cytopathicity by visual scoring of CPE; type: functional, organism-based
[12] = test system: Respiratory syncytial virus; assay: Antiviral activity against Respiratory syncytial virus infected in human HeLa cells assessed as inhibition of virus induced cytopathicity after 2 to 4 days by MTS assay; type: functional, organism-based
MDCK = assay: (§4) Cytotoxicity against MDCK cells assessed as cell viability by MTS assay; type: cell-based, Canis lupus familiaris; details: dog, mdck; in short: as §1
[13] = Cytotoxicity against MDCK cells assessed as altered cell morphology; type: cell-based, Canis lupus familiaris; details: dog; in short: as §2
Influenza A virus [14] = assay: Antiviral activity against Influenza A H1N1 virus subtype infected in MDCK cells assessed as inhibition of virus induced cytopathicity by visual scoring of CPE; type: functional, organism-based
Influenza A virus [15] = assay: Antiviral activity against Influenza A H1N1 virus subtype infected in MDCK cells assessed as inhibition of virus induced cytopathicity after 2 to 4 days by MTS assay; type: functional, organism-based
Influenza A virus [16] = assay: Antiviral activity against Influenza A H3N2 virus subtype infected in MDCK cells assessed as inhibition of virus induced cytopathicity by visual scoring of CPE; type: functional, organism-based
Influenza A virus [17] = assay: Antiviral activity against Influenza A H3N2 virus subtype infected in MDCK cells assessed as inhibition of virus induced cytopathicity after 2 to 4 days by MTS assay; type: functional, organism-based
Influenza B virus [18] = assay: Antiviral activity against Influenza B virus infected in MDCK cells assessed as inhibition of virus induced cytopathicity by visual scoring of CPE; type: functional, organism-based
Influenza B virus [19] = assay: Antiviral activity against Influenza B virus infected in MDCK cells assessed as inhibition of virus induced cytopathicity after 2 to 4 days by MTS assay; type: functional, organism-based
[20] = Cytotoxicity against african green monkey Vero cells assessed as altered cell morphology; type: cell-based; details: chlorocebus sabaeus; in short: as §2
Human respirovirus 3 = assay: Antiviral activity against parainfluenza-3 virus infected in african green monkey Vero cells assessed as inhibition of virus induced cytopathicity after 2 to 4 days by MTS assay; type: functional, organism-based; details: Human respirovirus 3, Vero
[21] = test system: Mammalian orthoreovirus 1; assay: Antiviral activity against Reovirus 1 virus infected in african green monkey Vero cells assessed as inhibition of virus induced cytopathicity after 2 to 4 days by MTS assay; type: functional, organism-based; details: Mammalian orthoreovirus 1, Vero
Sindbis virus = assay: Antiviral activity against Sindbis virus infected in african green monkey Vero cells assessed as inhibition of virus induced cytopathicity after 2 to 4 days by MTS assay; type: functional, organism-based
Coxsackievirus B4 [22] = assay: Antiviral activity against Coxsackie virus B4 infected in african green monkey Vero cells assessed as inhibition of virus induced cytopathicity after 2 to 4 days by MTS assay; type: functional, organism-based; details: Enterovirus B
Punta Toro virus = assay: Antiviral activity against Punta Toro virus infected in african green monkey Vero cells assessed as inhibition of virus induced cytopathicity after 2 to 4 days by MTS assay; type: functional, organism-based
[23] = as §4; type: cell-based, Canis lupus familiaris; details: dog, MDCK cells; in short: as §1
[24] = as §3; type: cell-based; details: HeLa cells; in short: as §1

Row | Structure (SMILES) | MCC [2] [µg/mL] | EC50 (Human alphaherpesvirus 1 [3]) [µg/mL] | EC50 (Human alphaherpesvirus 2) [µg/mL] | EC50 (Vaccinia virus) [µg/mL] | EC50 [4] [µg/mL] | EC50 (Human alphaherpesvirus 1 [5]) [µg/mL] | MCC [6] [µg/mL] | EC50 [7] [µg/mL] | EC50 [8] [µg/mL] | EC50 (Coxsackievirus B4 [9]) [µg/mL] | EC50 (Coxsackievirus B4 [10]) [µg/mL] | EC50 [11] [µg/mL] | EC50 [12] [µg/mL] | MCC [13] [µg/mL] | EC50 (Influenza A virus [14]) [µg/mL] | EC50 (Influenza A virus [15]) [µg/mL] | EC50 (Influenza A virus [17]) [µg/mL] | EC50 (Influenza B virus [18]) [µg/mL] | EC50 (Influenza B virus [19]) [µg/mL] | MCC [20] [µg/mL] | further results
1 | Nc1ccc(C(=O)n2c(-c3ccc(S(=O)(=O)O)cc3)nc3ccccc32)cc1 | > 100 | > 100 | > 100 | > 100 | > 100 | > 100 | > 100 | > 100 | > 100 | > 100 | > 100 | > 100 | > 100 | 20 | > 4 | > 4 | > 4 | > 4 | > 4 | > 100 | MBC (Staphylococcus aureus): 12.5 µg/mL (≈ 31.8 µM); MBC (Bacillus subtilis): > 50 µg/mL; MBC (Escherichia coli): 25 µg/mL (≈ 63.5 µM); MFC (Candida albicans): > 50 µg/mL; MFC (Aspergillus niger): > 50 µg/mL; CC50 [1]: > 100 µg/mL; EC50 (Felid alphaherpesvirus 1): > 100 µg/mL; EC50 (Feline coronavirus): > 100 µg/mL; CC50 (HeLa): > 100 µg/mL; CC50 (MDCK): 46.8 µg/mL (≈ 119 µM); EC50 (Influenza A virus [16]): > 4 µg/mL; EC50 (Human respirovirus 3): > 100 µg/mL; EC50 [21]: > 100 µg/mL; EC50 (Sindbis virus): > 100 µg/mL; EC50 (Coxsackievirus B4 [22]): > 100 µg/mL; EC50 (Punta Toro virus): > 100 µg/mL
2 | NC12CC3CC(CC(C3)C1)C2 [AMANTADINE] | – | – | – | – | – | – | – | – | – | – | – | – | – | > 200 | 18 (≈ 119 µM) | 44 (≈ 291 µM) | 0.2 (≈ 1.32 µM) | > 200 | > 200 | – | CC50 [23]: > 200 µg/mL
3 | Nc1ncnc2c1ncn2C[C@H](O)CO [(S)-DHPA] | – | – | – | – | – | – | > 250 | – | > 250 | – | > 250 | – | > 250 | – | – | – | – | – | – | > 250 | CC50 [24]: > 250 µg/mL
4 | NC(=O)c1ncn([C@@H]2O[C@H](CO)[C@@H](O)[C@H]2O)n1 [RIBAVIRIN] | > 250 | 1 (≈ 4.09 µM) | 2 (≈ 8.19 µM) | 10 (≈ 40.9 µM) | > 250 | 2 (≈ 8.19 µM) | > 250 | 10 (≈ 40.9 µM) | – | 50 (≈ 205 µM) | 14 (≈ 57.3 µM) | 6 (≈ 24.6 µM) | 2.8 (≈ 11.5 µM) | > 100 | 9 (≈ 36.9 µM) | 12 (≈ 49.1 µM) | 8.4 (≈ 34.4 µM) | 7 (≈ 28.7 µM) | 4.3 (≈ 17.6 µM) | > 250 | CC50 [24]: > 250 µg/mL; EC50 (Human respirovirus 3): 95 µg/mL (≈ 389 µM); EC50 [21]: 112 µg/mL (≈ 459 µM); EC50 (Coxsackievirus B4 [22]): 250 µg/mL (≈ 1020 µM); EC50 (Punta Toro virus): 112 µg/mL (≈ 459 µM)
5 | O=C(c1ccc(O)cc1O)n1c(-c2ccc(S(=O)(=O)O)cc2)nc2ccccc21 | 100 | > 20 | > 20 | > 20 | > 20 | > 20 | > 100 | > 100 | > 100 | > 100 | > 100 | > 100 | > 100 | 20 | > 4 | > 4 | > 4 | > 4 | > 4 | > 100 | MBC (Staphylococcus aureus): 12.5 µg/mL (≈ 30.5 µM); MBC (Bacillus subtilis): 25 µg/mL (≈ 60.9 µM); MBC (Escherichia coli): 1.56 µg/mL (≈ 3.8 µM); MFC (Candida albicans): 12.5 µg/mL (≈ 30.5 µM); MFC (Aspergillus niger): > 50 µg/mL; CC50 [1]: > 100 µg/mL; EC50 (Felid alphaherpesvirus 1): > 100 µg/mL; EC50 (Feline coronavirus): > 100 µg/mL; CC50 (HeLa): > 100 µg/mL; CC50 (MDCK): 54 µg/mL (≈ 132 µM); EC50 (Influenza A virus [16]): > 4 µg/mL; EC50 (Human respirovirus 3): > 100 µg/mL; EC50 [21]: > 100 µg/mL; EC50 (Sindbis virus): > 100 µg/mL; EC50 (Coxsackievirus B4 [22]): > 100 µg/mL; EC50 (Punta Toro virus): > 100 µg/mL
6 | O=C(c1cccc(O)c1)n1c(-c2ccc(S(=O)(=O)O)cc2)nc2ccccc21 | > 100 | > 100 | > 100 | > 100 | > 100 | > 100 | > 100 | > 100 | > 100 | > 100 | > 100 | > 100 | > 100 | 100 | > 20 | > 20 | > 20 | > 20 | > 20 | > 100 | MBC (Staphylococcus aureus): 12.5 µg/mL (≈ 31.7 µM); MBC (Bacillus subtilis): > 50 µg/mL; MBC (Escherichia coli): 3.12 µg/mL (≈ 7.91 µM); MFC (Candida albicans): 50 µg/mL (≈ 127 µM); MFC (Aspergillus niger): > 50 µg/mL; CC50 [1]: > 100 µg/mL; EC50 (Felid alphaherpesvirus 1): > 100 µg/mL; EC50 (Feline coronavirus): > 100 µg/mL; CC50 (HeLa): > 100 µg/mL; CC50 (MDCK): > 100 µg/mL; EC50 (Influenza A virus [16]): > 20 µg/mL; EC50 (Human respirovirus 3): > 100 µg/mL; EC50 [21]: > 100 µg/mL; EC50 (Sindbis virus): > 100 µg/mL; EC50 (Coxsackievirus B4 [22]): > 100 µg/mL; EC50 (Punta Toro virus): > 100 µg/mL
7 | CC(N)C12CC3CC(CC(C3)C1)C2 (stereo not drawn) [RIMANTADINE] | – | – | – | – | – | – | – | – | – | – | – | – | – | > 200 | 4 (≈ 22.3 µM) | 12 (≈ 66.9 µM) | 0.02 (≈ 0.112 µM) | > 200 | > 200 | – | CC50 [23]: > 200 µg/mL; EC50 (Influenza A virus [16]): 0.03 µg/mL (≈ 0.167 µM)
